Assay results from ChEMBL document CHEMBL1142362, “Synthesis and biological activity of simplified denoviose-coumarins related to novobiocin as potent inhibitors of heat-shock protein 90 (hsp90)” (Bioorg Med Chem Lett, 2008).
Active and inactive are the calls of the source. The calls are words filed in the database; no cut-off is given here.

Legend:
[1] = system: MELN; assay: Effect on estradiol-induced transcription in human MELN cells assessed as increase in luciferase activity at 200 uM after 18 hrs relative to control; format: functional, cell-based
Outline: (§1)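 MELN breast cancer cells were treated for 18 h with the compounds, with or without 0.1 nM estradiol. Luciferase activity was measured and expressed as fold induction relative to untreated control cells.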

[2] = system: MCF7; assay: Inhibition of HSP90 in human MCF7 cells assessed as decrease in Raf-1 level at 100 uM after 16 hrs by Western blot analysis; format: cell-based
Outline: (§2)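 Treated MCF-7 cell lysates were immunoblotted using the primary antibodies ERα (HC20) and Raf-1 (C12), with detection by a peroxidase-labelled secondary antibody. The control lysate came from DMSO-exposed cells. A nonspecific band served as the loading control.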

[3] = system: MCF7; assay: Inhibition of HSP90 in human MCF7 cells assessed as decrease in ERalpha level at 100 uM after 16 hrs by Western blot analysis; format: cell-based; outline: as §2
[4] = system: MCF7; assay: Reversal of inhibition of HSP90 in human MCF7 cells assessed as decrease in ERalpha level at 100 uM after 16 hrs in presence of MG132 by Western blot analysis; format: cell-based
[5] = system: MELN; assay: Effect on estradiol-induced transcription in human MELN cells assessed as inhibition of luciferase activity at 200 uM after 18 hrs relative to control; format: functional, cell-based; outline: as §1
[6] = system: MCF7; assay: Antiproliferative activity against human MCF7 cells after 72 hrs by MTT assay; format: functional, cell-based; conditions: MCF7, 72 h
Outline: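 MCF-7 cells were seeded at 5000 cells/well and, after 24 h, exposed to serial dilutions for 72 h. Survival was read by MTT. IC50 is the concentration giving 50% growth inhibition versus vehicle-treated cells. Values are the means of three experiments run in sextuplicate, with standard deviation.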

[7] = system: MCF7; assay: Inhibition of HSP90 in human MCF7 cells assessed as decrease in progesterone receptor B level; format: cell-based
Outline: (§3)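 MCF-7 cells were exposed to increasing concentrations, and lysates were immunoblotted for PRA and PRB with a PR (Ab-8) primary antibody and a peroxidase-labelled secondary antibody. The control was a DMSO-exposed lysate. A nonspecific band served as the constant loading reference.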

[8] = system: MCF7; assay: Inhibition of HSP90 in human MCF7 cells assessed as decrease in progesterone receptor A level; format: cell-based; outline: as §3

IC50 [6] [µM]	SMILES	Activity [1]	Activity [2]	Activity [3]	Activity [4]	Activity [5]	Activity [7]	Activity [8]
–	CC1(C)C=Cc2cc(C(=O)Nc3c(O)c4ccccc4oc3=O)ccc2O1	Active	inactive	inactive	–	–	–	–
–	CC(=O)Nc1c(O)c2ccccc2oc1=O	–	Active	Active	Active	–	–	–
–	CCCCCCCCCCCCC(=O)Nc1c(-c2ccc(OC)cc2)c2ccccc2oc1=O	–	Active	Active	Active	–	–	–
–	CCCCCCCCCCCCC(=O)Nc1c(-c2ccc(Cl)cc2)c2ccccc2oc1=O	–	inactive	inactive	–	–	–	–
–	COc1cccc(OC)c1C(=O)Nc1c(O)c2ccccc2oc1=O	–	Active	Active	Active	–	–	–
–	COc1ccc(-c2c(NC(=O)c3cc(OC)c(OC)c(OC)c3)c(=O)oc3ccccc23)cc1	–	inactive	inactive	–	–	–	–
50	CCCCCCCCCCCCC(=O)Nc1c(OS(=O)(=O)c2ccc(C)cc2)c2ccccc2oc1=O	–	Active	Active	Active	Active	–	–
–	COc1ccccc1CC(=O)Nc1c(O)c2ccccc2oc1=O	–	Active	Active	Active	–	–	–
70	Cc1ccc(S(=O)(=O)Oc2c(NC(=O)C3=Cc4ccccc4OC3)c(=O)oc3ccccc23)cc1	–	Active	Active	Active	Active	–	–
40	COc1cc(C(=O)Nc2c(OS(=O)(=O)c3ccc(C)cc3)c3ccccc3oc2=O)cc(OC)c1OC	–	inactive	Active	Active	Active	–	–
–	COc1ccccc1CC(=O)Nc1c(OS(=O)(=O)c2ccc(C)cc2)c2ccccc2oc1=O	–	–	–	–	Active	–	–
–	CC1(C)CCc2cc(C(=O)Nc3c(O)c4ccccc4oc3=O)ccc2O1	–	Active	Active	Active	–	–	–
–	CCCC(=O)Nc1c(O)c2ccccc2oc1=O	–	inactive	inactive	–	Active	–	–
–	COc1ccc2cc(C(=O)Nc3c(O)c4ccccc4oc3=O)c(=O)oc2c1	–	Active	Active	Active	–	–	–
–	CCCCCCCCCCCCC(=O)Nc1c(-c2cc(OC)c(OC)c(OC)c2)c2ccccc2oc1=O	–	inactive	inactive	–	–	–	–
–	COc1ccc(-c2c(NC(=O)c3ccc(OC)cc3OC)c(=O)oc3ccccc23)cc1	–	inactive	inactive	–	–	–	–
35	Cc1ccc(S(=O)(=O)Oc2c(NC(=O)c3ccc4c(c3)C=CC(C)(C)O4)c(=O)oc3ccccc23)cc1	–	Active	Active	Active	Active	Active	Active
–	CCCC(=O)Nc1c(-c2cc(OC)c(OC)c(OC)c2)c2ccccc2oc1=O	–	inactive	inactive	–	–	–	–
75	CCCC(=O)Nc1c(OS(=O)(=O)c2ccc(C)cc2)c2ccccc2oc1=O	–	Active	Active	Active	Active	–	–
